Activity calls are given as the source filed them. The rule behind the calls is not given here.
What was measured:
Staphylococcus aureus [1] = assay: Antibacterial activity against methicillin-resistant Staphylococcus aureus isolate M1 after 16 to 20 hrs by broth microdilution method; type: functional
Summary of the method: (§1)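 CLSI broth microdilution in cation-adjusted Mueller-Hinton broth. A 4-6 h culture was diluted to about 10⁶ CFU/mL and mixed 1:1 with twofold compound dilutions (256–0.5 µg/mL before mixing) prepared from aqueous stocks. Plates were incubated at 37 °C for 16-20 h. Each concentration was tested in duplicate, and the experiment was repeated at least twice.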

Staphylococcus aureus [2] = assay: Antibacterial activity against methicillin-resistant Staphylococcus aureus isolate M2 after 16 to 20 hrs by broth microdilution method; type: functional; summary of the method: as §1
Staphylococcus aureus [3] = assay: Antibacterial activity against Staphylococcus aureus ATCC 29213 after 16 to 20 hrs by broth microdilution method; type: functional; summary of the method: as §1
Staphylococcus aureus [4] = assay: Antibacterial activity against methicillin-resistant Staphylococcus aureus isolate M8 after 16 to 20 hrs by broth microdilution method; type: functional; summary of the method: as §1
Staphylococcus aureus [5] = assay: Induction of cytoplasmic membrane depolarization in Staphylococcus aureus ATCC 29213 at 20 ug/ml measured every 2 mins for 12 mins by diSC35 staining based fluorescence assay; type: functional, organism-based
Summary of the method: (§2)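 Mid-log cells (4–6 h) pelleted, washed and resuspended (~10^8 CFU/mL) in PBS for S. aureus, or in 5 mM HEPES, 5 mM glucose and 100 mM KCl (1:1:1) for E. coli. Preloaded with diSC35 (10 µM, 50 µL), 30 min for S. aureus and 40 min plus EDTA (200 µM, 50 µL) for E. coli. Baseline read 8 min (ex 622/em 670 nm), then compound added to 20 µg/mL final and read every 2 min for 12 min. Water control.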

Escherichia coli [6] = assay: Antibacterial activity against Escherichia coli ATCC 25922 after 16 to 20 hrs by broth microdilution method; type: functional
Summary of the method: (§3)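 Broth microdilution per CLSI in cation-adjusted Mueller-Hinton broth; 4-6 h cultures (~10⁸ CFU/mL) diluted to ~10⁶ CFU/mL and mixed 1:1 with twofold dilutions of water-dissolved compound (256 to 0.5 µg/mL). Incubated 16-20 h at 37 °C; MIC read visually. Each concentration run in duplicate, whole experiment repeated at least twice. MRSA, KPC and NDM-1 strains were clinical isolates.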

Escherichia coli [7] = assay: Induction of inner membrane permeabilization in Escherichia coli ATCC 25922 at 20 ug/ml measured every 2 mins for 12 mins by propidium iodide staining based fluorescence assay; type: functional, organism-based
Summary of the method: (§4)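 Mid-log cells (~10^8 CFU/mL) pre-incubated with propidium iodide (10 µM, 50 µL), 30 min for S. aureus and 40 min for E. coli. Fluorescence (ex 535/em 617 nm) read for 8 min, then compound added to 20 µg/mL final and monitored every 2 min for 12 min. Water-treated control.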

Staphylococcus aureus [8] = assay: Antibacterial activity against methicillin-resistant Staphylococcus aureus isolate M3 after 16 to 20 hrs by broth microdilution method; type: functional; summary of the method: as §1
Enterococcus faecalis = assay: Antibacterial activity against Enterococcus faecalis after 16 to 20 hrs by broth microdilution method; type: functional; summary of the method: as §3
Staphylococcus aureus [9] = assay: Antibacterial activity against methicillin-resistant Staphylococcus aureus isolate M10 after 16 to 20 hrs by broth microdilution method; type: functional; summary of the method: as §1
Staphylococcus aureus [10] = assay: Antibacterial activity against methicillin-resistant Staphylococcus aureus isolate M6 after 16 to 20 hrs by broth microdilution method; type: functional; summary of the method: as §1
Staphylococcus aureus [11] = assay: Induction of inner membrane permeabilization in Staphylococcus aureus ATCC 29213 at 20 ug/ml measured every 2 mins for 12 mins by propidium iodide staining based fluorescence assay; type: functional, organism-based; summary of the method: as §4
Staphylococcus aureus [12] = assay: Antibacterial activity against methicillin-resistant Staphylococcus aureus isolate M7 after 16 to 20 hrs by broth microdilution method; type: functional; summary of the method: as §1
Escherichia coli [13] = assay: Induction of outer membrane permeabilization in Escherichia coli ATCC 25922 at 20 ug/ml measured every 2 mins for 12 mins by NPN staining based fluorescence assay; type: functional, organism-based
Summary of the method: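 Mid-log E. coli (~10^8 CFU/mL) in black plates pre-incubated about 40 min with NPN (10 µM, 50 µL). Baseline read 8 min (ex 350/em 420 nm), then compound added to 20 µg/mL final and fluorescence followed every 2 min for 12 min. Water-treated control.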

Escherichia coli [14] = assay: Induction of cytoplasmic membrane depolarization in Escherichia coli ATCC 25922 at 20 ug/ml measured every 2 mins for 12 mins by diSC35 staining based fluorescence assay; type: functional, organism-based; summary of the method: as §2
Salmonella enterica = assay: Antibacterial activity against Salmonella enterica after 16 to 20 hrs by broth microdilution method; type: functional; summary of the method: as §3
Staphylococcus aureus [15] = assay: Antibacterial activity against methicillin-resistant Staphylococcus aureus isolate M4 after 16 to 20 hrs by broth microdilution method; type: functional; summary of the method: as §1
Staphylococcus aureus [16] = assay: Antibacterial activity against methicillin-resistant Staphylococcus aureus isolate M9 after 16 to 20 hrs by broth microdilution method; type: functional; summary of the method: as §1
Staphylococcus aureus [17] = assay: Antibacterial activity against methicillin-resistant Staphylococcus aureus after 16 to 20 hrs by broth microdilution method; type: functional; summary of the method: as §1
[18] = Hemolytic activity in sheep RBC after 1 hr; type: ADME, cell-based, Ovis aries, Erythrocyte; conditions: sheep red blood cells (erythrocytes)
Summary of the method: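 Sheep RBCs suspended at 5% in PBS; 150 µL added to 50 µL compound dilutions (5120 to 10 µg/mL series). Incubated 1 h at 37 °C, then centrifuged; supernatant absorbance read at 540 nm. Lysis (%) = (A−A0)/(Atotal−A0)×100, with untreated 5% RBC as A0 and 0.1% Triton X-100 as total.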

Staphylococcus aureus [19] = assay: Antibacterial activity against methicillin-resistant Staphylococcus aureus isolate M5 after 16 to 20 hrs by broth microdilution method; type: functional; summary of the method: as §1

| Structure (SMILES) | MIC (Staphylococcus aureus [1]) | MIC (Staphylococcus aureus [2]) | MIC (Staphylococcus aureus [3]) | MIC (Staphylococcus aureus [4]) | Activity (Staphylococcus aureus [5]) | MIC (Escherichia coli [6]) | Activity (Escherichia coli [7]) | MIC (Staphylococcus aureus [8]) | MIC (Enterococcus faecalis) | MIC (Staphylococcus aureus [9]) | MIC (Staphylococcus aureus [10]) | Activity (Staphylococcus aureus [11]) | MIC (Staphylococcus aureus [12]) | Activity (Escherichia coli [13]) | Activity (Escherichia coli [14]) | MIC (Salmonella enterica) | MIC (Staphylococcus aureus [15]) | MIC (Staphylococcus aureus [16]) | MIC (Staphylococcus aureus [17]) | HC50 at 1 h [18] | other results |
| --- | --- | --- | --- | --- | --- | --- | --- | --- | --- | --- | --- | --- | --- | --- | --- | --- | --- | --- | --- | --- | --- |
| CCCCCCCCN(CCCCCCCC)C(=O)[C@@H](N)CC(C)C.Cl | 4 µg/mL | 2 µg/mL | 2 µg/mL | 4 µg/mL | Active | 64 µg/mL | Active | 2 µg/mL | 2 µg/mL | 4 µg/mL | 4 µg/mL | Active | 4 µg/mL | Active | Active | > 128 µg/mL | 2 µg/mL | 4 µg/mL | 4 µg/mL | > 1000 µg/mL | MIC (Staphylococcus aureus [19]): 4 µg/mL |
| CCCCCN(CCCCC)C(=O)[C@@H](N)CCCCN.Cl.Cl |  |  | 128 µg/mL |  | Active | 128 µg/mL | Active |  | 128 µg/mL |  |  | Active |  | Active | Active | 128 µg/mL |  |  |  | 576 µg/mL |  |
| CCCCCCCCN(CCCCCCCC)C(=O)[C@@H](N)Cc1ccccc1.Cl | 32 µg/mL | 16 µg/mL | 8 µg/mL | 32 µg/mL | Active | > 128 µg/mL | Active | 16 µg/mL | 128 µg/mL | 32 µg/mL | 32 µg/mL | Active | 16 µg/mL | Active | Active | > 128 µg/mL | 16 µg/mL | 32 µg/mL | 32 µg/mL | > 1000 µg/mL | MIC (Staphylococcus aureus [19]): 32 µg/mL |
| CCCCCCCCCCN(CCCCCCCCCC)C(=O)[C@H](N)CO.Cl | 32 µg/mL | 32 µg/mL | 16 µg/mL | 32 µg/mL | Active | > 128 µg/mL | Active | 32 µg/mL | 32 µg/mL | 32 µg/mL | 32 µg/mL | Active | 32 µg/mL | Active | Active | > 128 µg/mL | 32 µg/mL | 32 µg/mL | 32 µg/mL | > 1000 µg/mL | MIC (Staphylococcus aureus [19]): 32 µg/mL |
| CCCCCCCCN(CCCCCCCC)C(=O)[C@@H](N)[C@@H](C)CC.Cl | 4 µg/mL | 4 µg/mL | 4 µg/mL | 4 µg/mL | Active | > 128 µg/mL | Active | 4 µg/mL | 4 µg/mL | 4 µg/mL | 4 µg/mL | Active | 4 µg/mL | Active | Active | > 128 µg/mL | 4 µg/mL | 4 µg/mL | 4 µg/mL | 293 µg/mL | MIC (Staphylococcus aureus [19]): 4 µg/mL |
